STEP inh: STEP (human) phosphatase inhibition. inhibition, % at 20 µM. 360,000 tested, 0.25% active. AID 588621. P54829. recombinant STEP, OMFP fluorogenic substrate, fluorescence;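 active = inhibition at 20 µM, scaled per plate between control wells, above about 37%, limit read from the data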;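 also: 0% = DMSO with enzyme and substrate and 100% = substrate only without enzyme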
Target sequence (P54829 whole entry, looked up): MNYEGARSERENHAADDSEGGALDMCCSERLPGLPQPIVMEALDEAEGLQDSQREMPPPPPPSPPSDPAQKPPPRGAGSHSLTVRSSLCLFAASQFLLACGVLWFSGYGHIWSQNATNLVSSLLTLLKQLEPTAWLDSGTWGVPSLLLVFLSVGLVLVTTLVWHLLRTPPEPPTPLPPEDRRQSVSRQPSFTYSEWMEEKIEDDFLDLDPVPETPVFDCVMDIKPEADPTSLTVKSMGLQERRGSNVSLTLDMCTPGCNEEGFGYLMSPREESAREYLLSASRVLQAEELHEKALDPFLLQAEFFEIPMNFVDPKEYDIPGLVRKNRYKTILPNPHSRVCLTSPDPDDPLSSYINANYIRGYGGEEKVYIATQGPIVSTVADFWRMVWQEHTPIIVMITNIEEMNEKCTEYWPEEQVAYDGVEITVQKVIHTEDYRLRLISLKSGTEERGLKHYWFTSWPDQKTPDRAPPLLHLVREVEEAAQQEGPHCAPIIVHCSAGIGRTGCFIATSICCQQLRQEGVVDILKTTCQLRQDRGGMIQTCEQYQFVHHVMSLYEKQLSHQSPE
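Assay system: isolated STEP enzyme. Buffer or medium: pH 6.0 Bis-Tris with DTT and Tween 20. Also added: fluorogenic phosphatase substrate OMFP at 25 µM final. Dosing: 20 µM, 1% DMSO. Timing: 20 min reaction, room temperature, in the dark. Measured by: fluorescence intensity, excitation 480 nm, emission 540 nm. Evaluation: normalized % inhibition.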
PP5 inh: PP5 (human) phosphatase inhibition. purified PP5c, OMFP substrate fluorescence. inhibition, % at 6.7 µM. 320,000 tested, 0.18% active;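 active = inhibition above the campaign's mean inhibition across all tested compounds plus 3 SD, cut at about 9.5% in these data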;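 also: 0% = DMSO only and 100% = 100 µM cantharidin control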
Scp-1 inhibitor: Scp-1 (human) phosphatase inhibition. 340,000 tested, 0.88% active. Recombinant Scp1, phosphopeptide, malachite green phosphate absorbance. inhibition, % at 20 µM. Q9GZU7. AID 493091;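 active = inhibition above about 50% at 20 µM, limit read from the data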;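 also: plate controls were DMSO wells with enzyme for no effect and wells lacking enzyme for full effect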
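Test system: SCP-1 phosphatase catalytic domain, residues 76-261 | Compound dosing: One concentration, 20 µM, with 1.0% DMSO | Schedule: 45 min room-temperature reaction, 5 min colour, 30 min stabiliser | Detection: Absorbance at 630 nm | Read-out basis: % inhibition of SCP-1 phosphate liberation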
LMPTP block: blocks human LMPTP phosphatase; P24666; recombinant LMPTP-A, OMFP fluorogenic substrate, fluorescence intensity; inhibition, % at 20 µM; 360,000 tested, 0.22% active; AID 651560;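 active = compounds that cut the enzyme signal by at least half of the control window in the single-dose screen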;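 also: plate controls were DMSO wells with enzyme plus substrate for no effect and substrate without enzyme for full effect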
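test system = LMPTP-A | amount = 0.625 nM LMPTP-A final | reagent = fluorogenic phosphatase substrate OMFP at 400 µM final | incubation = 50 min at room temperature | benchmarks = no-enzyme low control, uninhibited high control | medium = Bis-Tris pH 6.0, DTT, detergent | signal = fluorescence intensity of OMFP turnover product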
PP1 inh: counter-screen for PP5 inhibitors: inhibitors of human PP1-alpha; P62136; purified PP1alpha, OMFP fluorescence; inhibition, % at 6.7 µM; 320,000 tested, 0.9% active; AID 2235;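 active = inhibition above the mean inhibition of all tested compounds plus 3 SD, computed separately for each screening campaign, cut at about 15% in these data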
STEP inh conf: STEP (human) phosphatase inhibition, single concentration confirmation; inhibition, % at 20 µM; AID 623866; shares compounds with STEP inh; 520 tested, 32% active; recombinant STEP, OMFP fluorogenic substrate, fluorescence; call rule not given here;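 also: 0% = enzyme with substrate plus DMSO and 100% = substrate without enzyme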
Active calls of the source: *; · = no result shown. Hits are enriched below; roughly 1.9% of the tested compounds scored in any of these assays.

SMILES | STEP inh | PP5 inh | Scp-1 inhibitor | LMPTP block | PP1 inh | STEP inh conf
NC(=O)C1(N2CCCCC2)CCN(C(=S)Nc2ccc(S(N)(=O)=O)cc2)CC1 | 92* | 0 | -4 | -1 | -3 | 63*
C[C@@H](NC(=O)c1ncn2c1c(=O)[nH]c1ccc(Br)cc12)c1ccccc1 | 50* | · | · | 58* | · | -1
Cc1ccc(-c2nc3ncccc3o2)cc1NC(=O)CC(C)C | 85* | 3 | 3 | 13 | 1 | 9.9*
COc1ccc(CNCCC(c2ccc(OC(C)C)cc2)c2ccccc2OC)cc1 (stereo not drawn) | 4 | 2 | 18 | 4 | 13 | ·
CC(=O)Nc1ccccc1-c1nc2ccccc2nc1OCC(=O)c1ccc(Cl)cc1 | 57* | 2 | -4 | -1 | -9 | -3
COc1cc(C)c(NC(=O)C(=S)NCCc2ccccc2)cc1C | 47* | 0 | -4 | 2 | -7 | 6
CC(C(=O)Nc1ccc(O)cc1C(=O)O)N1C(=O)/C(=C\c2cccs2)SC1=S (stereo not drawn) | 77* | 2 | 34 | 8 | 4 | 80*
Cc1cc([N+](=O)[O-])ccc1NC(=O)Cc1ccc(F)cc1 | 117* | 0 | -5 | -1 | -3 | 1
CCCc1nc(SCc2cccnc2)c2c(=O)n(C)c(=O)n(C)c2n1 | 0 | 1 | -8 | 5 | 4 | ·
N#CC1=C(Nc2ccccc2Cl)SC(c2ccccc2O)NC1=O (stereo not drawn) | 0 | 1 | -8 | -1 | 1 | ·
COCCn1c(SCCN2CCOCC2)nc2c1c(=O)[nH]c(=O)n2C | 60* | 3 | 2 | -2 | 0 | 29
COc1ccc(-c2csc(NC(=O)c3ccccc3F)n2)cc1 | 2 | 1 | -6 | 3 | 1 | ·
CCN(C1=NS(=O)(=O)c2ccccc21)N(CC)S(=O)(=O)c1ccc(C)cc1 | 73* | 4 | -8 | 1 | -3 | 4
O=C(c1cc(Br)c(Br)s1)N1CCOCC1 | 3 | -1 | -6 | -10 | -8 | ·
CCOC(=O)N1CCC(N(CCN(C)C)C(=S)Nc2cc(Cl)ccc2C)CC1 | 65* | -2 | -13 | -10 | -6 | 36*
Cc1ccccc1S(=O)(=O)NC(=O)C1(C)CCN1C(=O)CC(c1ccccc1)c1ccccc1 (stereo not drawn) | -2 | · | · | -2 | · | ·
NS(=O)(=O)c1ccc(NC(=S)N2CCC(Cc3ccccc3)CC2)cc1 | 80* | 0 | -6 | 3 | -3 | 31*
Cc1[nH]n(C(N)=S)c(=O)c1N=Nc1cccc([N+](=O)[O-])c1C | 3 | 3 | -4 | -1 | 0 | ·
NS(=O)(=O)c1ccc(NC(=S)N2CCN(Cc3ccc4c(c3)OCO4)CC2)cc1 | 92* | 0 | -24 | -1 | -3 | 25
O=C(COc1ccc(/C=N/NC(=O)c2ccncc2)cc1)Nc1ccc([N+](=O)[O-])cc1 | 80* | 1 | -3 | 9 | -3 | 84*
CCOc1cc(C(=O)N(C)Cc2cc3cc(OC)ccc3[nH]c2=O)cc(OCC)c1OCC | -1 | 2 | 15 | -1 | 0 | ·
CCOC(=O)c1cccc(NC(=O)c2ccc3c(c2)OCO3)c1 | 2 | -2 | -3 | 0 | -3 | ·
CCOC(=O)c1cccc(NC(=O)CSc2nc3ccccc3c(=O)n2CCOC)c1 | 4 | -2 | -12 | 1 | -5 | ·
COC(=O)c1c(NC(=O)Cc2ccccc2)sc2c1CC(C)(C)NC2(C)C | 51* | 1 | 0 | -1 | -4 | 20
CCOC(=O)c1cccc(NC(=O)CSc2nc3ccccc3c(=O)n2CC)c1 | 0 | 1 | -2 | 0 | -4 | ·
SMILES | STEP inh | PP5 inh | Scp-1 inhibitor | LMPTP block | PP1 inh | STEP inh conf
O=C(NCCCn1ccnc1)C(Cc1ccccc1)N1C(=O)c2ccccc2C1=O (stereo not drawn) | 48* | 0 | 0 | -1 | 2 | 36*
COc1ccc(CCN(C)C(=O)c2cc(S(=O)(=O)NCc3ccccc3)ccc2C)cc1OC | -1 | 0 | -7 | -10 | -6 | ·
COc1ccc(NC(=S)N(CCc2ccc(OC)c(OC)c2)Cc2ccccn2)cc1 | 48* | 1 | -5 | -1 | 1 | 13
O=C(Nc1cccc(O)c1)C1CC(c2cccc(Br)c2)=NO1 (stereo not drawn) | 79* | 1 | -10 | -1 | 7 | 7
N#Cc1cnc(SCC(=O)NNC(=O)COc2cccc3ccccc23)nc1N | 100* | 0 | 0 | 15 | 0 | 1
S=C(NCCc1ccccc1)Nc1c(Cl)cccc1Cl | 96* | 0 | 17 | 1 | 2 | 51*
CNC(=S)Nc1ccccc1-c1ccccc1 | 41* | -2 | -4 | -2 | -1 | 6
CCNC(=O)c1cc2c(c(-c3cccc(-c4cccnc4)c3)n1)[C@H](CCO)N(S(C)(=O)=O)C2 | · | · | · | -2 | · | ·
Cc1ccc(-n2c(C)cc(=O)cc2C)cc1[N+](=O)[O-] | -1 | 1 | -1 | -1 | -1 | ·
COC(=O)c1ccc(NC(=O)c2cn(-c3ccccc3)nc2-c2ccncc2)cc1 | 46* | 4 | 6 | 1 | 1 | -4
COc1ccc(NC(=S)N(CCC(C)C)C2CCN(C(C)C)CC2)cc1Cl | 98* | 5 | -6 | 2 | 0 | 79*
Cc1cccc(NS(=O)(=O)c2cccc(C(=O)NCC(C)(C)N3CCOCC3)c2)c1 | 2 | 1 | 1 | -2 | -11 | ·
CCOC(=O)C(C)On1c(-c2ccccc2)nc2ccc([N+](=O)[O-])cc21 (stereo not drawn) | -6 | 3 | 0 | -1 | -1 | ·
CC1(Cc2cccc(C(F)(F)F)c2)C(=O)Nc2c(Cl)cccc21 (stereo not drawn) | -2 | · | · | 2 | · | ·
COc1ccc(OC)c(N2C(=O)[C@@H]3C(c4ccccc4Cl)=NO[C@@H]3C2=O)c1 | 55* | 3 | 48 | 27 | 1 | 80*
CN(CCCn1ccc(N)nc1=O)Cc1ccco1 | -1 | · | · | 0 | · | ·
NC(=S)N/N=C/c1ccccc1OC(=O)/C=C/c1ccccc1 | -1 | -1 | -8 | 1 | -1 | ·
CC1(C)Cc2c(sc(NC(=O)C(=O)NCCCN3CCOCC3)c2C(N)=O)CO1 | 40* | 0 | -4 | -2 | -4 | 13
Cc1ccc(-c2nn(C)c(=O)c3ccccc23)cc1S(=O)(=O)NCCN1CCOCC1 | 1 | 0 | 15 | 0 | -1 | ·
CCN1CCN(C(=S)c2ccc(Cl)c(Cl)c2)CC1 | 91* | 1 | -9 | -1 | -3 | 51*
CCCOc1ccc(NC(=O)c2c(-c3ccccc3)noc2C)cc1 | -2 | 1 | -3 | 2 | -5 | ·
COc1ccc(Nc2ncnc3ccccc23)cc1 | 1 | 2 | -15 | 3 | 2 | ·
O=C(c1ccc2snnc2c1)N1CCCCC1 | 3 | 0 | -5 | -2 | -5 | ·
